Assay results taken from ChEMBL document CHEMBL3817760, “Design, synthesis and evaluation of novel indandione derivatives as multifunctional agents with cholinesterase inhibition, anti-β-amyloid aggregation, antioxidant and neuroprotection properties against Alzheimer's disease” (Bioorg Med Chem, 2016).
pIC50: −log10 of the molar value. Active and inactive are the calls of the source. No cut-off for these calls is given here.

Experiments:
[1] = biological target: T1, Amyloid-beta precursor protein (Homo sapiens, UniProt P05067); assay: Inhibition of self-induced amyloid beta (1 to 42) (unknown origin) aggregation at 25 uM incubated for 48 hrs measured after 5 mins by thioflavin-T fluorescence assay
T1 sequence (P05067 whole entry): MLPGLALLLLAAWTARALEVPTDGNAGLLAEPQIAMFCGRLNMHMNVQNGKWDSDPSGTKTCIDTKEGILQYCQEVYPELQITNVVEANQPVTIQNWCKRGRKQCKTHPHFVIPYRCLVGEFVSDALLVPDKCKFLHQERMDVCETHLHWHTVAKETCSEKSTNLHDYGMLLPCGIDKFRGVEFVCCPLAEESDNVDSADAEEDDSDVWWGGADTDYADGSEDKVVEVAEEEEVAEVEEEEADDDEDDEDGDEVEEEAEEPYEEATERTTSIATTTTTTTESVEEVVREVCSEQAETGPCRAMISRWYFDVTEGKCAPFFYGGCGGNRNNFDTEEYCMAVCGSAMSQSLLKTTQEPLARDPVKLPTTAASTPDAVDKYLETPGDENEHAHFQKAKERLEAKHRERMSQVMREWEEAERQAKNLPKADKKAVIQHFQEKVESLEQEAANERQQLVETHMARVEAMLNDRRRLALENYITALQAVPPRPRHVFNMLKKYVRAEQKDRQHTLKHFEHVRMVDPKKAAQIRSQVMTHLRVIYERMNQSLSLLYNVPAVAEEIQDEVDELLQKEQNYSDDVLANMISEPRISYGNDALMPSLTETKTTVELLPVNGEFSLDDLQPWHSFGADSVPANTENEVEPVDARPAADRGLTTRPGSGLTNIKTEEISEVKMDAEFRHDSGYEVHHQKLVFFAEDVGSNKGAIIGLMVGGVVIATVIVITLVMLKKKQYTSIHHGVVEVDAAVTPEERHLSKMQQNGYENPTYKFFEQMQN
Procedure, shortened: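 Aβ1-42 pretreated with HFIP, then diluted in 50 mM phosphate buffer pH 7.4 to 25 μM final. Incubated ± compound (25 μM) at 37°C for 48 h, then diluted in 50 mM glycine–NaOH pH 8.0 containing 5 μM thioflavin-T. Fluorescence read 5 min later (ex 450/em 485 nm). Inhibition % = (1−IFi/IFc)×100 after background subtraction; triplicate.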

[2] = Selectivity index, ratio of IC50 for equine serum BuChE to IC50 for electric eel AChE
Procedure, shortened: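 Ratio of IC50 values from the modified Ellman assay. Equine serum BuChE (0.06 U/mL) and electric eel AChE (0.22 U/mL), each in 0.1 M phosphate pH 8.0 with DTNB and 0.075 M thiocholine substrate, A412 at 2 min, 25°C. IC50s were means of three experiments.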

Acetylcholinesterase = Acetylcholinesterase (Electrophorus electricus, UniProt O42275); assay: Inhibition of electric eel AChE using acetylthiocholine iodide as substrate preincubated for 5 mins followed by substrate addition measured after 2 mins by Ellman's method
Sequence of Acetylcholinesterase (O42275 whole entry): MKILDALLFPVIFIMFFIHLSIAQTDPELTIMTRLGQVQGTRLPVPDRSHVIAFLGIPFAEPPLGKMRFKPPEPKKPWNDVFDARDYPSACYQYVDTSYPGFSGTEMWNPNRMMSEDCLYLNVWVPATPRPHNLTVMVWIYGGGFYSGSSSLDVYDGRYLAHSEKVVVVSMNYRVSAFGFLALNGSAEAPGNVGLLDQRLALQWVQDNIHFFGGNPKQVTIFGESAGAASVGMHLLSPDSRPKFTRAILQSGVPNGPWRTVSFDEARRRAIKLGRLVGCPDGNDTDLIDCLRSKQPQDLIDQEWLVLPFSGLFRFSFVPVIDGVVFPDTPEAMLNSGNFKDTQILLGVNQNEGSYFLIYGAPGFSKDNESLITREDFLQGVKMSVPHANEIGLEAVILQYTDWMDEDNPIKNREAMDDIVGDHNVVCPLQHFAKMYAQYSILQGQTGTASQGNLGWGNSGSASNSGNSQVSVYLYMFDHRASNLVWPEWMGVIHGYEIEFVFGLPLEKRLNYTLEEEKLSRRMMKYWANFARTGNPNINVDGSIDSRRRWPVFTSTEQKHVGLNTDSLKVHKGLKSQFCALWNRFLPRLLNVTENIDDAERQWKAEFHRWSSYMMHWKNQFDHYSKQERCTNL

Cholinesterase = Cholinesterase (Equus caballus, UniProt P81908); assay: Inhibition of equine serum BuChE using butyrylthiocholine iodide as substrate preincubated for 5 mins followed by substrate addition measured after 2 mins by Ellman's method
Sequence of Cholinesterase (P81908 whole entry): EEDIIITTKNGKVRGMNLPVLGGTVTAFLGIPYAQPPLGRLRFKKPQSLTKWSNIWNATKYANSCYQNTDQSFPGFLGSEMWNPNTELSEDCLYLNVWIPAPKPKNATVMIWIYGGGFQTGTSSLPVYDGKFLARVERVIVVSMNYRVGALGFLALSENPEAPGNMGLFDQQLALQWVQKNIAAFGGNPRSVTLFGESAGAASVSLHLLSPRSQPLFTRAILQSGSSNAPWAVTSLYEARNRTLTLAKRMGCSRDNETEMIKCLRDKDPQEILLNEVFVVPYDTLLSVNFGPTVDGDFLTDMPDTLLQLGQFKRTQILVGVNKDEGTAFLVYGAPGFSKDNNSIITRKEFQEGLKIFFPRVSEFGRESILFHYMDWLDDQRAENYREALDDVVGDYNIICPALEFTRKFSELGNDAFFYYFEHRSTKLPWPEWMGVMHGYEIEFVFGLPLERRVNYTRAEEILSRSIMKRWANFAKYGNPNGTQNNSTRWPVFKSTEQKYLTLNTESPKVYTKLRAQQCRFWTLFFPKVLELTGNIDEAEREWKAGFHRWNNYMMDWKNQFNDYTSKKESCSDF
Procedure, shortened: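 BuChE from equine serum (0.06 U/mL) in 0.1 M phosphate buffer pH 8.0, compounds diluted from ethanol stocks to 1-100 µM final, standing 5 min before DTNB. Started with 0.075 M butyrylthiocholine; A412 read 2 min later at 25°C. Enzyme-free blanks and inhibitor-free full-activity controls included. Triplicates; IC50 from nonlinear regression of concentration-inhibition data.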

SH-SY5Y [3] = assay: Neuroprotective activity against amyloid beta (1 to 42)-induced neurotoxicity in human SH-SY5Y cells assessed as cell viability treated for 24 hrs measured after 48 hrs by MTT assay; format: functional, cell-based
Procedure, shortened: (§1)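 Aβ1-42 treated with HFIP (1 mg/ml), sonicated, left 24 h at room temperature and lyophilized; film dissolved in DMSO. SH-SY5Y cells plated at 2 × 10^4/well and allowed to attach 24 h. Aβ (25 μM) added ± compound (5-20 μM) in fresh medium. Viability measured by MTT as % of control after 48 h (methods; text says 24 h co-treatment). Morphology imaged by phase-contrast microscopy.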

SH-SY5Y [4] = assay: Neuroprotective activity against H2O2-induced neurotoxicity in human SH-SY5Y cells assessed as cell viability after 24 hrs by MTT assay relative to control; format: functional, cell-based
Procedure, shortened: (§2)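 SH-SY5Y cells seeded at 2 × 10^4/well and incubated 24 h. Medium then replaced with serum-free DMEM containing 200 μM H2O2 plus compound (5, 10, 20 μM) at 37°C for 24 h. Viability measured by MTT as % of untreated control, and morphology photographed under phase-contrast microscopy. Mean ± S.D of three experiments in triplicate; ANOVA with Bonferroni test.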

SH-SY5Y [5] = assay: Neuroprotective activity against H2O2-induced neurotoxicity in human SH-SY5Y cells assessed as change in cell morphology at 20 uM after 24 hrs by phase contrast microscopy; format: functional, cell-based; procedure, shortened: as §2
[6] = Cytotoxicity against human SH-SY5Y cells assessed as cell viability at 5 uM after 48 hrs by MTT assay; format: cell-based; details: read-out: Activity
Procedure, shortened: (§3)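 SH-SY5Y cells grown in DMEM with 10% FBS and 1% penicillin-streptomycin at 37°C, 5% CO2. Plated at 2000 cells/well and cultured 24 h, then exposed 48 h to compound at 1-100 μM (DMSO stock diluted in complete medium). MTT added for 4 h, formazan dissolved in DMSO, absorbance read at 570 nm (reference 630 nm). Triplicates; three independent experiments.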

[7] = Cytotoxicity against human SH-SY5Y cells assessed as cell viability at 1 uM after 48 hrs by MTT assay; format: cell-based; details: read-out: Activity; procedure, shortened: as §3
SH-SY5Y [8] = assay: Cytotoxicity against human SH-SY5Y cells assessed as decrease in cell viability up to 100 uM after 24 hrs by MTT assay; format: cell-based
SH-SY5Y [9] = assay: Neuroprotective activity against amyloid beta (1 to 42)-induced neurotoxicity in human SH-SY5Y cells assessed as change in cell morphology at 20 uM after 24 hrs by phase contrast microscopy; format: functional, cell-based; procedure, shortened: as §1
SH-SY5Y [10] = assay: Neuroprotective activity against H2O2-induced cell death in human SH-SY5Y cells at 20 uM after 24 hrs by phase contrast microscopy; format: functional, cell-based; procedure, shortened: as §2
[11] = biological target: T1, Amyloid-beta precursor protein; assay: Potency index, ratio of curcumin IC50 to compound IC50 for self-induced amyloid beta (1 to 42) (unknown origin) aggregation
[12] = biological target: Acetylcholinesterase (Electrophorus electricus) (UniProt O42275); assay: Mixed type inhibition of electric eel AChE at 10 to 40 nM preincubated with enzyme for 15 mins followed by substrate addition by Lineweaver-Burk plot analysis
Sequence of Acetylcholinesterase (Electrophorus electricus) (O42275 24-633 limits assumed): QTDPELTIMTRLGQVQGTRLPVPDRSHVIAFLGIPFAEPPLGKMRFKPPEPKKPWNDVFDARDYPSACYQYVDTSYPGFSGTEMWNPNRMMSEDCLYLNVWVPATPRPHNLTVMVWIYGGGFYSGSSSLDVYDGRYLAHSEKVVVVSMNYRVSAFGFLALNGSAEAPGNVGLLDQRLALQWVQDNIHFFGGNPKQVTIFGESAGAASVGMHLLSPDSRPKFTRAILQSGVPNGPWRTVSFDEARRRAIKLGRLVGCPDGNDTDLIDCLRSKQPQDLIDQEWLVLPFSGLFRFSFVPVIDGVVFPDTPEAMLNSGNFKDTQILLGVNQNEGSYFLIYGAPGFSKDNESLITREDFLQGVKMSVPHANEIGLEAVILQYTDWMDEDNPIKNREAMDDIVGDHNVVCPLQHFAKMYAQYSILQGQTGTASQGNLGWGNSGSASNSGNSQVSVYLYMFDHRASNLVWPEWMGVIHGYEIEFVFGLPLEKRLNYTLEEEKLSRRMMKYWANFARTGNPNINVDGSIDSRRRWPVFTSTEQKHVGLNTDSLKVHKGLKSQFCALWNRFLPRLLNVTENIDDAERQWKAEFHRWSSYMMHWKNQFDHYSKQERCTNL
Procedure, shortened: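 Electric eel AChE with the compound, preincubated at 37°C for 15 min before substrate addition. Reciprocal (Lineweaver-Burk) plots were drawn, and their slopes were plotted against inhibitor concentration in a weighted analysis. Ki was taken as the ratio of plot intercept to slope.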

[13] = biological target: T1, Amyloid-beta precursor protein; assay: Inhibition of amyloid beta (1 to 42) (unknown origin) aggregation at 25 uM after 72 hrs by transmission electron microscopy
Procedure, shortened: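 Aβ1-42 stock diluted in 20 mM phosphate buffer (pH 7.4) at 4°C, then incubated at 37°C with or without compound. Final concentrations per methods: peptide 50 μM, compound 25 μM; figure legend gives 25 μM each. Incubation time given as 48 h (methods) and 72 h (text). Samples placed on carbon-coated grids, stained with 1% uranyl acetate and imaged by TEM.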

SH-SY5Y [14] = assay: Antioxidant activity in human SH-SY5Y cells assessed as inhibition of H2O2-induced ROS production at 10 to 20 uM after 24 hrs by DCFH-DA fluorescent assay; format: functional, cell-based
Procedure, shortened: (§4)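 SH-SY5Y cells seeded at 2 × 10^4/well and exposed 24 h to H2O2 (200 μM) with or without compound at 5, 10 and 20 μM. Intracellular ROS then probed with DCFH-DA for 20 min and total DCF fluorescence read on a plate reader. Mean ± S.D of three experiments, each in triplicate; one-way ANOVA with Bonferroni test.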

[15] = biological target: T1, Amyloid-beta precursor protein; assay: Inhibition of self-induced amyloid beta (1 to 42) (unknown origin) aggregation incubated for 48 hrs measured after 5 mins by thioflavin-T fluorescence assay
[16] = Cytotoxicity against human SH-SY5Y cells assessed as cell viability at 75 uM after 48 hrs by MTT assay; format: cell-based; details: read-out: Activity; procedure, shortened: as §3
[17] = Cytotoxicity against human SH-SY5Y cells assessed as cell viability at 100 uM after 48 hrs by MTT assay; format: cell-based; details: read-out: Activity; procedure, shortened: as §3
[18] = Cytotoxicity against human SH-SY5Y cells assessed as cell viability at 25 uM after 48 hrs by MTT assay; format: cell-based; details: read-out: Activity; procedure, shortened: as §3
[19] = Cytotoxicity against human SH-SY5Y cells assessed as cell viability at 50 uM after 48 hrs by MTT assay; format: cell-based; details: read-out: Activity; procedure, shortened: as §3
[20] = Cytotoxicity against human SH-SY5Y cells assessed as cell viability at 10 uM after 48 hrs by MTT assay; format: cell-based; details: read-out: Activity; procedure, shortened: as §3
SH-SY5Y [21] = assay: […] in human SH-SY5Y cells at 5 to 20 uM after 24 hrs by DCFH-DA fluorescent assay; format: ADME, cell-based
SH-SY5Y [22] = assay: Cytotoxicity against human SH-SY5Y cells assessed as decrease in cell viability after 48 hrs by MTT assay; format: cell-based; procedure, shortened: as §3
SH-SY5Y [23] = assay: Antioxidant activity in human SH-SY5Y cells assessed as inhibition of H2O2-induced ROS production after 24 hrs by DCFH-DA fluorescent assay; format: functional, cell-based; procedure, shortened: as §4

| Structure (SMILES) | inhibition [1] [%] | Ratio IC50 [2] | pIC50 (Acetylcholinesterase) | pIC50 (Cholinesterase) | also measured |
| --- | --- | --- | --- | --- | --- |
| Cc1ccc(N2CCN(c3ccc(C=C4C(=O)c5ccccc5C4=O)cc3)CC2)cc1 | 62.4 | 1.5 | 6.60 | 6.41 | – |
| Cc1ccc(N2CCN(c3ccc(C=C4C(=O)c5ccccc5C4=O)cc3)CC2)c(C)c1 | 69.9 | 1.39 | 6.53 | 6.38 | – |
| O=C1C(=Cc2ccc(N3CCN(C(=O)c4ccccc4)CC3)cc2)C(=O)c2ccccc21 | 53.9 | 0.9 | 4.85 | 4.87 | – |
| O=C1C(=Cc2ccc(N3CCN(c4ncccn4)CC3)cc2)C(=O)c2ccccc21 | 80.9 | 77.1 | 7.44 | 5.56 | Activity (SH-SY5Y [3]): Dose-dependent effect; Activity (SH-SY5Y [4]): Dose-dependent effect; Activity (SH-SY5Y [5]): Active; viability at 48 h, 5 µM [6]: 96.4%; viability at 48 h, 1 µM [7]: 98.1%; Activity (SH-SY5Y [8]): Non-toxic; Activity (SH-SY5Y [9]): Active; Activity (SH-SY5Y [10]): Active; Ratio IC50 [11]: 1.5; inhibition [12]: Active; inhibition [13]: Active; inhibition (SH-SY5Y [14]): Active; pIC50 [15]: 5.00; viability at 48 h, 75 µM [16]: 86.3%; viability at 48 h, 100 µM [17]: 82.3%; viability at 48 h, 25 µM [18]: 93.9%; viability at 48 h, 50 µM [19]: 89.6%; viability at 48 h, 10 µM [20]: 95.3% |
| O=C1C(=Cc2ccc(N3CCN(c4ccccc4)CC3)cc2)C(=O)c2ccccc21 | 57.3 | 1.9 | 5.61 | 5.33 | – |
| O=C1C(=Cc2ccc(N3CCN(c4ccc(F)cc4)CC3)cc2)C(=O)c2ccccc21 | 61.8 | 29.6 | 6.76 | 5.29 | – |
| O=C1C(=Cc2ccc(N3CCN(C(=O)c4ccco4)CC3)cc2)C(=O)c2ccccc21 | 82.2 | 54.2 | 7.32 | 5.58 | Activity (SH-SY5Y [3]): Dose-dependent effect; Activity (SH-SY5Y [4]): Dose-dependent effect; Activity (SH-SY5Y [5]): Active; Activity (SH-SY5Y [21]): Non-toxic; viability at 48 h, 5 µM [6]: 96.4%; viability at 48 h, 1 µM [7]: 98.1%; Activity (SH-SY5Y [8]): Non-toxic; Activity (SH-SY5Y [9]): Active; Activity (SH-SY5Y [10]): Active; Ratio IC50 [11]: 1.5; inhibition [13]: Active; pIC50 [15]: 5.04; viability at 48 h, 75 µM [16]: 86.3%; Activity (SH-SY5Y [22]): Dose-dependent effect; viability at 48 h, 100 µM [17]: 82.3%; viability at 48 h, 25 µM [18]: 93.9%; viability at 48 h, 50 µM [19]: 89.6%; viability at 48 h, 10 µM [20]: 95.3%; inhibition (SH-SY5Y [23]): Dose-dependent effect |
| O=C1C(=Cc2ccc(N3CCN(C(c4ccccc4)c4ccccc4)CC3)cc2)C(=O)c2ccccc21 | 80.6 | 54.9 | 7.21 | 5.47 | Ratio IC50 [11]: 1.5; pIC50 [15]: 4.93 |
| O=C1C(=Cc2ccc(N3CCN(c4ccc(C(F)(F)F)cc4)CC3)cc2)C(=O)c2ccccc21 | 74.9 | 15.1 | 6.85 | 5.67 | – |
| O=C1C(=Cc2ccc(N3CCN(c4ccc(Cl)cc4)CC3)cc2)C(=O)c2ccccc21 | 60.8 | 4.8 | 6.64 | 5.96 | – |
| O=C1C(=Cc2ccc(N3CCN(Cc4ccc5c(c4)OCO5)CC3)cc2)C(=O)c2ccccc21 | 71.8 | 33.8 | 6.88 | 5.37 | – |
| O=C1C(=Cc2ccc(N3CCN(c4ccccn4)CC3)cc2)C(=O)c2ccccc21 | 70.9 | 7.8 | 6.95 | 6.06 | – |
